Source: ChEMBL document CHEMBL2384908, “Discovery of novel bromophenol 3,4-dibromo-5-(2-bromo-3,4-dihydroxy-6-(isobutoxymethyl)benzyl)benzene-1,2-diol as protein tyrosine phosphatase 1B inhibitor and its anti-diabetic properties in C57BL/KsJ-db/db mice” (Eur J Med Chem, 2013)
Active and inactive are the calls of the source. The calls are words filed in the database; no cut-off is given here.

Experiments:
[1] = target: T1, Tyrosine-protein phosphatase non-receptor type 1 (Homo sapiens) (UniProt P18031); details: at 20 µg/mL
T1 sequence (whole entry): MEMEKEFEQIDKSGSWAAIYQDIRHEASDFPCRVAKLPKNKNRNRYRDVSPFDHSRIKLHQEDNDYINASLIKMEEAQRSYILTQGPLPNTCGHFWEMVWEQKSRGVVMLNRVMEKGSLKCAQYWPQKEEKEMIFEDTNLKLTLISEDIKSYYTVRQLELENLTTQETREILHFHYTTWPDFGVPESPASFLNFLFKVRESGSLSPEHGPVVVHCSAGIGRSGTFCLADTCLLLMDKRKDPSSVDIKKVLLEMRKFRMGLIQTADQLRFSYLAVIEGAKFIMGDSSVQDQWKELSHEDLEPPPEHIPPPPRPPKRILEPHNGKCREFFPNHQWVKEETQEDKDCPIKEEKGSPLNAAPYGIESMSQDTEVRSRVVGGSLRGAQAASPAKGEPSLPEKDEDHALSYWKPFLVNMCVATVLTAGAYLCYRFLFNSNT

[2] = target: T1, Tyrosine-protein phosphatase non-receptor type 1 (Homo sapiens); details: at 5 µg/mL
Mus musculus [3] = test: Antidiabetic activity in C57BL/KsJ db/db mouse assessed as reduction of blood glucose level at 50 mg/kg, po administered for 6 weeks; assay type: functional
Outline: (§1)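 C57BL/KsJ db/db mice, 6-8 weeks old, one-week adaptation, n = 10 per group, chow and water ad libitum. Compound suspended in 0.5% CMC-Na with 2% tween-80, given orally once daily for six weeks (about 0.2 mL/20 g). Vehicle-treated db/db model group. Blood glucose read weekly by glucometer.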

Mus musculus [4] = test: […] activity in C57BL/KsJ db/db mouse assessed as reduction of HbA1c level in blood at 50 mg/kg, po administered for 6 weeks (reference value: 2.65 +/- 0.40%); assay type: functional; design: scale not given: the % may be the effect or the level left
Outline: (§2)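 db/db mice (C57BL/KsJ, 6-8 weeks, n = 10/group) given compound orally once daily for six weeks in 0.5% CMC-Na with 2% tween-80. Vehicle model group; db/dm mice as controls. At the end, overnight fast, then dosing; eyeball blood taken 1 h later into heparin tubes. HbA1c read by reagent kit. GSP measured in plasma by fructosamine method. Mean ± s.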

Mus musculus [5] = test: Antidyslipidemic activity in C57BL/KsJ db/db mouse assessed as reduction of total cholesterol level in blood at 50 mg/kg, po administered for 6 weeks measured on 2nd week (reference value: 3.5 +/- 0.2 mmol/l); assay type: functional
Mus musculus [6] = test: […] activity in C57BL/KsJ db/db mouse assessed as reduction of glycated serum protein level in blood at 50 mg/kg, po administered for 6 weeks (reference value: 1.62 +/- 0.27 mmol/l); assay type: functional
Outline: as §2

Mus musculus [7] = test: Antidyslipidemic activity in C57BL/KsJ db/db mouse assessed as reduction of triglycerides level in blood at 50 mg/kg, po administered for 6 weeks (reference value: 1.05 +/- 0.11 mmol/l); assay type: functional
Mus musculus [8] = test: Antidyslipidemic activity in C57BL/KsJ db/db mouse assessed as reduction of triglycerides level in blood at 50 mg/kg, po administered for 6 weeks measured on 2nd week (reference value: 1.08 +/- 0.07 mmol/l); assay type: functional
Mus musculus [9] = test: Antidyslipidemic activity in C57BL/KsJ db/db mouse assessed as reduction of total cholesterol level in blood at 50 mg/kg, po administered for 6 weeks (reference value: 3.3 +/- 0.5 mmol/l); assay type: functional
Mus musculus [10] = test: Antidiabetic activity in C57BL/KsJ db/db mouse assessed as reduction of blood glucose level at 50 mg/kg, po administered for 6 weeks measured on first week; assay type: functional
Outline: as §1

Mus musculus [11] = test: Antidyslipidemic activity in C57BL/KsJ db/db mouse assessed as reduction of total cholesterol level in blood at 25 mg/kg, po administered for 6 weeks measured on 2nd week (reference value: 3.5 +/- 0.2 mmol/l); assay type: functional
Mus musculus [12] = test: […] activity in C57BL/KsJ db/db mouse assessed as reduction of HbA1c level in blood at 25 mg/kg, po administered for 6 weeks (reference value: 2.65 +/- 0.40%); assay type: functional; design: scale not given: the % may be the effect or the level left
Outline: as §2

Mus musculus [13] = test: Antidyslipidemic activity in C57BL/KsJ db/db mouse assessed as reduction of total cholesterol level in blood at 25 mg/kg, po administered for 6 weeks (reference value: 3.3 +/- 0.5 mmol/l); assay type: functional
Mus musculus [14] = test: Antidiabetic activity in C57BL/KsJ db/db mouse assessed as reduction of blood glucose level at 25 mg/kg, po administered for 6 weeks measured on 3rd week; assay type: functional; design: scale not given: the % may be the effect or the level left
Outline: as §1

Mus musculus [15] = test: Antidyslipidemic activity in C57BL/KsJ db/db mouse assessed as reduction of triglycerides level in blood at 25 mg/kg, po administered for 6 weeks measured on 2nd week (reference value: 1.08 +/- 0.07 mmol/l); assay type: functional
Mus musculus [16] = test: Toxicity in C57BL/KsJ db/db mouse assessed as change in body weight at 25 to 50 mg/kg, po administered for 6 weeks; assay type: organism-based; design: dose 25-50 mg/kg, route oral; details: in vivo, 1008 h
Mus musculus [17] = test: Toxicity in C57BL/KsJ db/db mouse assessed as mortality at 25 to 50 mg/kg, po administered for 6 weeks; assay type: organism-based; design: dose 25-50 mg/kg, route oral; details: in vivo, 1008 h
Mus musculus [18] = test: Antidyslipidemic activity in po dosed C57BL/KsJ db/db mouse assessed as reduction of total cholesterol level in blood administered for 6 weeks; assay type: functional, organism-based
Mus musculus [19] = test: Antidyslipidemic activity in po dosed C57BL/KsJ db/db mouse assessed as reduction of triglycerides level in blood administered for 6 weeks; assay type: functional, organism-based
Mus musculus [20] = test: Antidiabetic activity in C57BL/KsJ db/db mouse assessed as reduction of food and water intake at 25 to 50 mg/kg, po administered for 6 weeks; assay type: functional, organism-based
Outline: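 db/db mice (C57BL/KsJ, 6-8 weeks), n = 10 per group, dosed orally once daily for six weeks as a suspension in 0.5% CMC-Na plus 2% tween-80. Vehicle model group; db/dm mice as non-diabetic controls. Food intake recorded weekly.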

Mus musculus [21] = test: Antidyslipidemic activity in C57BL/KsJ db/db mouse assessed as reduction of triglycerides level in blood at 25 mg/kg, po administered for 6 weeks (reference value: 1.05 +/- 0.11 mmol/l); assay type: functional
Mus musculus [22] = test: […] activity in C57BL/KsJ db/db mouse assessed as reduction of glycated serum protein level in blood at 25 mg/kg, po administered for 6 weeks (reference value: 1.62 +/- 0.27 mmol/l); assay type: functional
Outline: as §2

Mus musculus [23] = test: Antidiabetic activity in C57BL/KsJ db/db mouse assessed as reduction of blood glucose level at 50 mg/kg, po administered for 6 weeks measured on 3rd week; assay type: functional; design: scale not given: the % may be the effect or the level left
Outline: as §1

[24] = target: T2, Tyrosine-protein phosphatase non-receptor type 1 (Homo sapiens, UniProt P18031); test: Inhibition of human recombinant GST-tagged PTP1B using para-nitrophenyl phosphate as substrate after 2 mins
T2 sequence (P18031 whole entry): T1 sequence (whole entry)

| inhibition [1] [%] | inhibition [2] [%] | Compound | further results |
| --- | --- | --- | --- |
| 10.6 | – | COc1cc(C2OC(=O)c3cc(OC)c(OC)c(Br)c32)c(Br)c(Br)c1OC (configuration not stated) | – |
| 53.4 | 32.1 | Cc1cc(O)c(O)c(Br)c1Cc1cc(O)c(O)c(Br)c1Br | – |
| 73.8 | 17.6 | CCOCc1cc(OC)c(OC)c(Br)c1C(=O)c1cc(OC)c(OC)c(Br)c1Br | – |
| – | – | CN(CCOc1ccc(CC2SC(=O)NC2=O)cc1)c1ccccn1 (configuration not stated) [ROSIGLITAZONE] | Activity (Mus musculus [3]): 8 mmol/L; Activity (Mus musculus [4]): 2.56%; Activity (Mus musculus [5]): 6.5 mmol/L; Activity (Mus musculus [6]): 2.6 mmol/L; Activity (Mus musculus [7]): 1.29 mmol/L; Activity (Mus musculus [8]): 1.06 mmol/L; Activity (Mus musculus [9]): 7.7 mmol/L; Activity (Mus musculus [10]): 8.9 mmol/L |
| 74.9 | 29.1 | COc1cc(Cc2c(CO)cc(OC)c(OC)c2Br)c(Br)c(Br)c1OC | – |
| 28.9 | – | COc1ccc(C(=O)c2c(C)cc(OC)c(OC)c2Br)cc1OC | – |
| 50.6 | 17.3 | CCOCc1cc(O)c(O)c(Br)c1Cc1cc(O)c(O)c(Br)c1 | – |
| 64.6 | 27.2 | CCCCOCc1cc(O)c(O)c(Br)c1Cc1cc(O)c(O)c(Br)c1Br | – |
| 5.62 | – | COc1cc(Cc2c(CO)cc(OC)c(OC)c2Br)cc(Br)c1OC | – |
| 51.9 | 25.3 | COCc1cc(O)c(O)c(Br)c1Cc1cc(O)c(O)c(Br)c1Br | – |
| 75.3 | 40.1 | COc1c(Br)c(C)c(Cc2c(Br)c(Br)c(OC)c(OC)c2Br)c(Br)c1OC | – |
| 36.7 | – | COc1cc(C(=O)c2c(C)cc(OC)c(OC)c2Br)cc(Br)c1OC | – |
| 72.6 | 38.2 | COc1cc(C)c(Cc2c(Br)c(Br)c(OC)c(OC)c2Br)c(Br)c1OC | – |
| 55.3 | 23.8 | COC(=O)c1cc(OC)c(OC)c(Br)c1C(=O)c1cc(OC)c(OC)c(Br)c1Br | – |
| – | – | Oc1cc(Cc2cc(Br)c(O)c(Br)c2Br)c(Br)c(Br)c1O | IC50 [24]: 2420 nM |
| 48.6 | – | COc1cc(C(=O)c2c(C)cc(OC)c(OC)c2Br)c(Br)c(Br)c1OC | – |
| 61.8 | 17.7 | COCc1cc(OC)c(OC)c(Br)c1C(=O)c1cc(OC)c(OC)c(Br)c1Br | – |
| 86.2 | 55.7 | CCCOCc1cc(O)c(O)c(Br)c1Cc1cc(O)c(O)c(Br)c1Br | – |
| 11.4 | – | COc1cc(C2OCc3cc(OC)c(OC)c(Br)c32)c(Br)c(Br)c1OC (configuration not stated) | – |
| 29.9 | – | COc1cc(C(=O)c2c(C(=O)O)cc(OC)c(OC)c2Br)c(Br)c(Br)c1OC | – |
| 14.5 | – | COc1cc(Cc2c(C)cc(OC)c(OC)c2Br)cc(Br)c1OC | – |
| 87.5 | 43.1 | COc1cc(Cc2c(C)cc(OC)c(OC)c2Br)c(Br)c(Br)c1OC | – |

| Compound | inhibition [1] [%] | inhibition [2] [%] | further results |
| --- | --- | --- | --- |
| CC(C)COCc1cc(O)c(O)c(Br)c1Cc1cc(O)c(O)c(Br)c1Br | 96.2 | 48.3 | Activity (Mus musculus [11]): 7.7 mmol/L; Activity (Mus musculus [12]): 3.24%; Activity (Mus musculus [13]): 8.5 mmol/L; Activity (Mus musculus [4]): 3.03%; Activity (Mus musculus [14]): 32.7%; Activity (Mus musculus [5]): 7.8 mmol/L; Activity (Mus musculus [6]): 3 mmol/L; Activity (Mus musculus [7]): 1.48 mmol/L; Activity (Mus musculus [15]): 1.16 mmol/L; Activity (Mus musculus [16]): Toxic; Activity (Mus musculus [17]): Non-toxic; Activity (Mus musculus [18]): Dose-dependent effect; Activity (Mus musculus [19]): Dose-dependent effect; Activity (Mus musculus [8]): 1.35 mmol/L; Activity (Mus musculus [20]): Active; Activity (Mus musculus [21]): 1.41 mmol/L; Activity (Mus musculus [9]): 9.1 mmol/L; Activity (Mus musculus [22]): 3.29 mmol/L; Activity (Mus musculus [23]): 36.4% |
